Data reported in paper PMC3640569 (Food biophysics, 2012).
Values after ≈ are worked out from the molar mass of the structure shown. Values joined by “and” are separate entries in the source; they are usually repeats but may differ in a detail not shown here. Equal entries are not always repeated. “Also recorded” adds a separate entry of the source.

How the values were obtained:
[1] = Oil-water partition coefficient estimated from saturation concentrations; assay type: physicochemical
[2] = Organic phase solubility of PMF; assay type: physicochemical
In short: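 Thermal quenching: weighed PMF was stirred into MCT or LCT (corn oil) for 1 h at 90–100 °C, cooled to 25 °C and held up to 72 h. Crystals were inspected visually and by optical microscopy. Saturation concentration was the mean of four measurements at the highest PMF loadings.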

[3] = Solubility of PMF in simulated small intestinal fluids; assay type: physicochemical; conditions: 0.05 % PVA or HPMC in SSIF
In short: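 PMF in DMSO was mixed with buffer, fasted SSIF or fed SSIF (150 mM NaCl, 10 mM CaCl₂, 15 mg/mL bile, 2.4 mg/mL lipase), with or without 0.05 % PVA or HPMC. Samples were stirred constantly for 72 h at 37 °C and centrifuged to remove crystals. Soluble PMF in the supernatant was measured by UV-vis at 330 nm.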

[4] = Encapsulation of PMF in oil-in-water nanoemulsions; assay type: physicochemical
In short: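 Oil phase was 1 wt% PMF dissolved in MCT at 90–100 °C. Aqueous phase was 2 wt% Tween 20 in 5 mM phosphate, pH 7.0. Both were kept above 50 °C, blended 2 min, then given five microfluidizer passes at 12,000 psi. Oil content was 2.5–20 % at a PMF:oil ratio of 1:100 (initial 0.56–5.6 mM). After storage, dispersed and total PMF (remixed sample) were measured by UV-vis at 330 nm.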

[5] = cited from earlier work
Theoretical prediction = experiment: Theoretical prediction
In short: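 Calculated, not measured: maximum PMF dissolvable in the oil-water system at equilibrium was derived with a mass-balance equation (Eq. 1). Inputs were the masses of solute, oil and water and the experimentally measured saturation concentrations of PMF in each carrier oil (thermal quenching) and in buffer (solvent injection), assuming oil-water partitioning.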

[6] = Aqueous phase solubility of PMF; assay type: physicochemical
In short: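 Solvent injection: 1 % PMF in DMSO was injected into aqueous solutions of water-soluble polymers (0–5 %) or polymer-free buffer, giving a final 56 µM PMF. Mixtures were stirred at 120 rpm for 72 h at 25 °C, then centrifuged (4000 rpm, 15 min) to remove crystals. Supernatant PMF was read by UV-vis at 330 nm against a calibration curve. Runs were done in duplicate or triplicate and reported as mean ± SD.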

In vitro digestion model = assay type: in vitro ADME; conditions: 20 wt% MCT nanoemulsion, 2.8 mM PMF, Fa-SSIF
In short: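 A nanoemulsion (20 wt% MCT, 2 wt% Tween 20, 2.8 mM PMF) was added to fasted SSIF (100 mM NaCl, 5 mM CaCl₂, 5 mg/mL bile extract, 0.6 mg/mL lipase, 5 mM phosphate). It was equilibrated 10 min to 37 °C at pH 7.00, and lipolysis was started with pancreatic extract. pH was held by pH-stat with 2 M NaOH. Timed samples were stopped with 4-BBBA and centrifuged (4000 rpm, 30 min, RT). The supernatant micelle phase was diluted 1:10 in DMSO and read at 330 nm. Done in triplicate.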

[7] = rat, 2 to 9 mg per day in a 71 kcal per day diet; cited from earlier work

SMILES: COc1ccc(-c2cc(=O)c3c(O)c(OC)c(OC)c(OC)c3o2)cc1 [PMF, 5-hydroxy-6,7,8,4'-tetramethoxy-flavone]
- oil-water partition coefficient KOW (=CSO*/CSW*) ([1]; LCT / buffer): about 4,520
- oil-water partition coefficient KOW (=CSO*/CSW*) ([1]; MCT / buffer): ~6,560
- saturation concentration in the oil phase (CSO*) ([2]; LCT): around 1.55 mg/mL
- saturation concentration in the oil phase (CSO*) ([2]; LCT (corn oil), 25 °C, 72 h storage): 4.2 mM and 4.2 ± 0.4 mM
- saturation concentration in the oil phase (CSO*) ([2]; MCT): ~2.2 mg/mL
- solubility at 72 h ([2]; oil phases (LCT, MCT), 25 °C, oil or lipid, thermodynamic from solid): 4 to 6 mM (≈ 1430 to 2150 µg/mL)
- effect of water-soluble polymers on solubility in SSIFs [3]: little influence
- encapsulation efficiency ([4]; 2.5 % fat (MCT), 20 days storage): 21%
- encapsulated PMF in nanoemulsion ([4]; 2.5 % fat (MCT), initial 0.56 mM PMF, 20 days storage): ≈ 0.12 mM
- encapsulation efficiency ([4]; 5 % fat (MCT), 20 days storage): 21%
- encapsulated PMF in nanoemulsion ([4]; 5 % fat (MCT), initial 1.4 mM PMF, 20 days storage): ~0.29 mM
- encapsulation efficiency ([4]; 10 % fat (MCT), 20 days storage): 20%
- encapsulated PMF in nanoemulsion ([4]; 10 % fat (MCT), initial 2.8 mM PMF, 20 days storage): ~0.55 mM
- encapsulation efficiency ([4]; 20 % fat (MCT), 20 days storage): 42%
- encapsulated PMF in nanoemulsion ([4]; 20 % fat (MCT), initial 5.6 mM PMF, 20 days storage): ~2.33 mM
- encapsulation efficiency ([4]; 20 wt% LCT, initial PMF 5.6 mM, 72 h): around 48%
- encapsulation efficiency ([4]; 20 wt% MCT, initial PMF 5.6 mM, 72 h): ~69%
- encapsulation efficiency ([4]; 20 wt% oil (LCT or MCT), initial PMF 0.56, 1.4 and 2.8 mM, 72 h): 75 to 100%
- reported saturation level in pure water [5]: ≈ 0.9 µM
- soluble PMF at saturation predicted using Eq. 1 (Theoretical prediction; 2.5 % fat MCT nanoemulsion): 0.15 mM
- soluble PMF at saturation predicted using Eq. 1 (Theoretical prediction; 5 % fat MCT nanoemulsion): 0.31 mM
- soluble PMF at saturation predicted using Eq. 1 (Theoretical prediction; 10 % fat MCT nanoemulsion): 0.61 mM
- soluble PMF at saturation predicted using Eq. 1 (Theoretical prediction; 20 % fat MCT nanoemulsion): 1.22 mM
- saturation concentration calculated using Eq. 1 (Theoretical prediction; 20 wt% LCT nanoemulsion): 0.84 mM
- PMF solubilized per 100 g of solution ([6]; 0.5 % HPMC aqueous phase): about 0.36 mg per 100 g
- increase in PMF concentration in aqueous phase by water-soluble polymers ([6]; certain types and amounts of polymer (HPMC, PVA)): ~10 fold
- saturation concentration in water / buffer solution ([6]; no polymer, 25 °C, 72 h): 0.93 µM and ≈ 0.93 µM
- effect of polymer on aqueous solubility ([6]; polyethylene glycol (PEG)): ineffective at increasing solubility; also recorded: little effect
- solubility kinetic at 72 h ([6]; pure buffer solution, 25 °C, aqueous buffer, kinetic from dmso stock): 0.33 µg/mL (≈ 0.921 µM)
- effect of polymer on aqueous solubility ([6]; β-cyclodextrin (CD)): ineffective at increasing solubility; also recorded: little effect
- concentration of PMF in the micelle phase (In vitro digestion model; after 3 min digestion): around 3 µM
- concentration of PMF in the micelle phase (In vitro digestion model; after 120 min digestion): around 16 µM

SMILES: COc1ccc(-c2cc(=O)c3c(OC)c(OC)c(OC)c(OC)c3o2)cc1OC [nobiletin]
- anti-carcinogenic effect [7]: significant anti-carcinogenic effect
